Measurements taken from ChEMBL document CHEMBL3085723, “Design, synthesis and discovery of picomolar selective α4β2 nicotinic acetylcholine receptor ligands” (J Med Chem, 2013).

How the values were obtained:
[1] = molecular target: T1, Neuronal acetylcholine receptor; alpha4/beta2 (Homo sapiens, UniProt P17787+P43681); test: Displacement of [3H]epibatidine from human alpha4beta2 nAChR after 4 hrs by cell-based assay
Method in brief: (§1)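 Membranes from stably transfected cells or rat forebrain, homogenized in 50 mM Tris·HCl, pH 7.4, at 4 °C and pelleted at 36000g. Separation by vacuum filtration on PEI-treated GF/C filters. Ki reported.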

HEK293 = test: Selectivity ratio of Ki for rat alpha3beta4 nAChR expressed in HEK293 cells to Ki for human alpha4beta2 nAChR; format: cell-based
[2] = molecular target: Neuronal acetylcholine receptor; alpha2/beta4 (Rattus norvegicus, UniProt P12389+P12392); test: Displacement of [3H]epibatidine from rat alpha2beta4 nAChR expressed in HEK293 cells after 4 hrs; format: cell-based
Method in brief: (§2)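 Membranes from stably transfected cells or rat forebrain, homogenized in 50 mM Tris·HCl, pH 7.4, at 4 °C and pelleted at 36000g. […] Separation by vacuum filtration on PEI-treated GF/C filters. Ki reported.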

[3] = molecular target: Neuronal acetylcholine receptor; alpha4/beta4 (Rattus norvegicus, UniProt P09483+P12392); test: Displacement of [3H]epibatidine from rat alpha4beta4 nAChR expressed in HEK293 cells after 4 hrs; format: cell-based; method in brief: as §2
[4] = Displacement of [3H]epibatidine from nAChR in rat forebrain; format: tissue-based; method in brief: as §2
[5] = molecular target: Neuronal acetylcholine receptor; alpha3/beta2 (Rattus norvegicus, UniProt P04757+P12390); test: Displacement of [3H]epibatidine from rat alpha3beta2 nAChR expressed in HEK293 cells after 4 hrs; format: cell-based; method in brief: as §2
[6] = molecular target: Neuronal acetylcholine receptor; alpha2/beta2 (Rattus norvegicus, UniProt P12389+P12390); test: Displacement of [3H]epibatidine from rat alpha2beta2 nAChR expressed in HEK293 cells after 4 hrs; format: cell-based; method in brief: as §2
[7] = molecular target: Neuronal acetylcholine receptor; alpha3/beta4 (Rattus norvegicus) (UniProt P04757+P12392); test: Agonist activity at rat alpha3beta4 nAChR expressed in HEK293 cells assessed as stimulation of [86Rb+] efflux after 2 mins by liquid scintillation counting relative to nicotine; format: cell-based
Method in brief: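 Rat α3β4 stably expressed in HEK 293 (KXα3β4R2) cultured in MEM/10% FBS, 37 °C, 5% CO2; plated on poly-D-lysine, grown 18–24 h. Loaded with 86Rb+ (2 μCi/mL) 4 h at 37 °C, washed in HEPES buffer pH 7.4, then exposed 2 min to eight ligand concentrations.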

[8] = Fraction unbound in rat plasma at 5 uM after 4 hrs by equilibrium dialysis method; format: ADME, cell-free
Method in brief: (§3)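 Test agent at 5 μM incubated in rat plasma or brain homogenate. Dialysed against PBS in a RED equilibrium dialysis device for 4 h, both sides quantified by LC/MS/MS. Unbound fraction from protein-containing vs protein-free concentrations. Brain value corrected for homogenate dilution factor D.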

[9] = molecular target: T2, Neuronal acetylcholine receptor; alpha3/beta4 (Rattus norvegicus, UniProt P04757+P12392); test: Antagonist activity at rat alpha3beta4 nAChR expressed in HEK293 cells assessed as inhibition of nicotine-induced [86Rb+] efflux preincubated for 10 mins before nicotine exposure by liquid scintillation counting; format: cell-based
[10] = Fraction unbound in rat brain homogenate at 5 uM after 4 hrs equilibrium dialysis method; format: ADME, tissue-based; method in brief: as §3
[11] = molecular target: T2, Neuronal acetylcholine receptor; alpha3/beta4; test: Displacement of [3H]epibatidine from rat alpha3beta4 nAChR expressed in HEK293 cells after 4 hrs; format: cell-based; method in brief: as §2
[12] = molecular target: Neuronal acetylcholine receptor subunit alpha-7 (Rattus norvegicus, UniProt Q05941); test: Displacement of [3H]epibatidine from rat alpha7 nAChR expressed in HEK293 cells after 4 hrs; format: cell-based; method in brief: as §1
[13] = molecular target: T1, Neuronal acetylcholine receptor; alpha4/beta2; test: Agonist activity at human alpha4beta2 nAChR assessed as stimulation of [86Rb+] efflux after 2 mins by cell-based liquid scintillation counting relative to nicotine

Chain of Neuronal acetylcholine receptor; alpha2/beta4 (P12389 whole entry): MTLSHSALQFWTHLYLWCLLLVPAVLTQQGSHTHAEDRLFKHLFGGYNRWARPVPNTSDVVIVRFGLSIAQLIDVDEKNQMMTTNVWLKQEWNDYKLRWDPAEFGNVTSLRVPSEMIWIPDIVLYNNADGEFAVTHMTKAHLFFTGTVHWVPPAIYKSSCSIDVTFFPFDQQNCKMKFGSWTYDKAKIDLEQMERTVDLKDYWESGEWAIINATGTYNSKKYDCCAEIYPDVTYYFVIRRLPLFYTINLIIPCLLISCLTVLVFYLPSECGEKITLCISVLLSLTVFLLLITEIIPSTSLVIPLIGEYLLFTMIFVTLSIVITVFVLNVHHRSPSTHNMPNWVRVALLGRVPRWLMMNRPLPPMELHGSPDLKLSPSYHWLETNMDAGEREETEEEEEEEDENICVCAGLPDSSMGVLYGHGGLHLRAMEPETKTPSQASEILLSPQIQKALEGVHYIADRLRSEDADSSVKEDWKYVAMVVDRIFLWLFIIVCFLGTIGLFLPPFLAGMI
Chain of Neuronal acetylcholine receptor; alpha2/beta4 (P12392 whole entry): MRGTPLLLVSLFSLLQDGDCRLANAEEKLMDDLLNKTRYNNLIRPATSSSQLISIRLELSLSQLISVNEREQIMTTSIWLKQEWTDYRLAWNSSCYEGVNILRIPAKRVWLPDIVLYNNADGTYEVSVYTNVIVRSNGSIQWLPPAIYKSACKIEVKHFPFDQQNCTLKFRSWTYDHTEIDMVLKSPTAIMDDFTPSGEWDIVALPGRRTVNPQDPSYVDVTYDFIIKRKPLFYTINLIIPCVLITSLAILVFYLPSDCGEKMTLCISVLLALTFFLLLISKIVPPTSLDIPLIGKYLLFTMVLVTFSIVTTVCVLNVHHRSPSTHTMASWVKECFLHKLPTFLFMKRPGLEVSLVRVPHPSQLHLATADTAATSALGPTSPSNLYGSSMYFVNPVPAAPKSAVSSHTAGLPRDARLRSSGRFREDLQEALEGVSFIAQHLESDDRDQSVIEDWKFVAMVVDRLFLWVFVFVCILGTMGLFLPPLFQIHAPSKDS
Chain of Neuronal acetylcholine receptor; alpha2/beta2 (P12389 whole entry): as the sequence (P12389 whole entry) above
Chain of Neuronal acetylcholine receptor; alpha2/beta2 (P12390 whole entry): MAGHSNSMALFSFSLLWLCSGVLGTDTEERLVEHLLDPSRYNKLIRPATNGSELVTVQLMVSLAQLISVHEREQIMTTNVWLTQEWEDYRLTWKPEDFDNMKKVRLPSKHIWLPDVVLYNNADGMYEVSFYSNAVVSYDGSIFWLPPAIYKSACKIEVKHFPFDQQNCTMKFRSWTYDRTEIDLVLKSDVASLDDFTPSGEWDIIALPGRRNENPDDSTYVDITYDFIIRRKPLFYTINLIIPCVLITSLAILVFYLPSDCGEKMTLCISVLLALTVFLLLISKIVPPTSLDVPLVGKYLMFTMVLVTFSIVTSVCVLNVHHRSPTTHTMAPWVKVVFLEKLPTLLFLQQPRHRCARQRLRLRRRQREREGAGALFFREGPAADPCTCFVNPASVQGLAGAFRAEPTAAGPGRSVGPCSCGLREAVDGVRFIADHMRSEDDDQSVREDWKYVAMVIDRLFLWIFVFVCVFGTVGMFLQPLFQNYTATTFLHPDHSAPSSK
Chain of Neuronal acetylcholine receptor subunit alpha-7 (Q05941 whole entry): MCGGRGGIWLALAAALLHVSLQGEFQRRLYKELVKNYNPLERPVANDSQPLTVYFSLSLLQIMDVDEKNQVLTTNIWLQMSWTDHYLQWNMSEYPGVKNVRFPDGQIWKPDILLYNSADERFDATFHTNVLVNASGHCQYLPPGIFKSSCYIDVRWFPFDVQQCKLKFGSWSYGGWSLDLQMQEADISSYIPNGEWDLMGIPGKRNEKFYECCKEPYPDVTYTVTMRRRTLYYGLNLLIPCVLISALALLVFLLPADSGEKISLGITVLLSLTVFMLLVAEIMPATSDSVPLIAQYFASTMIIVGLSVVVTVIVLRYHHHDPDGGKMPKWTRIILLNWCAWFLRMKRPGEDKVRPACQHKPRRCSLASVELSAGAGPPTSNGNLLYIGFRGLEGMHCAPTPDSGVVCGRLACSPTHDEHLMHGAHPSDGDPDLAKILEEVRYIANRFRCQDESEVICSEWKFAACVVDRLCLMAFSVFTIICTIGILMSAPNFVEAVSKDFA
Chain of Neuronal acetylcholine receptor; alpha3/beta2 (P04757 whole entry): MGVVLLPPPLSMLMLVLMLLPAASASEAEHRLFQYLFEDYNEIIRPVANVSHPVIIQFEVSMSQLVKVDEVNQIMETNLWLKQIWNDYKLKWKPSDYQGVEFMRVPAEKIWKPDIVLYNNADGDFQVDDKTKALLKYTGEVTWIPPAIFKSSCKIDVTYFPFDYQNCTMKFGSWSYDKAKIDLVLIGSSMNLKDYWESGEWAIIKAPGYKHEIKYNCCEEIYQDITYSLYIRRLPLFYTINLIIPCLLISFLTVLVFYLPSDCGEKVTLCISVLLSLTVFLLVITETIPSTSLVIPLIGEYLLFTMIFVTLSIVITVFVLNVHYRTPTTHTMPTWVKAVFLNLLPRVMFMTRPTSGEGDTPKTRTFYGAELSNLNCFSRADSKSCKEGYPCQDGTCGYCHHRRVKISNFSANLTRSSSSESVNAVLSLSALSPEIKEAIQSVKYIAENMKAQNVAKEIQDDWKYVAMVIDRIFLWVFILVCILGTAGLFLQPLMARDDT
Chain of Neuronal acetylcholine receptor; alpha3/beta2 (P12390 whole entry): as the sequence (P12390 whole entry) above
T2 sequence (P04757 whole entry): as the sequence (P04757 whole entry) above
T2 sequence (P12392 whole entry): as the sequence (P12392 whole entry) above
Chain of Neuronal acetylcholine receptor; alpha4/beta4 (P09483 whole entry): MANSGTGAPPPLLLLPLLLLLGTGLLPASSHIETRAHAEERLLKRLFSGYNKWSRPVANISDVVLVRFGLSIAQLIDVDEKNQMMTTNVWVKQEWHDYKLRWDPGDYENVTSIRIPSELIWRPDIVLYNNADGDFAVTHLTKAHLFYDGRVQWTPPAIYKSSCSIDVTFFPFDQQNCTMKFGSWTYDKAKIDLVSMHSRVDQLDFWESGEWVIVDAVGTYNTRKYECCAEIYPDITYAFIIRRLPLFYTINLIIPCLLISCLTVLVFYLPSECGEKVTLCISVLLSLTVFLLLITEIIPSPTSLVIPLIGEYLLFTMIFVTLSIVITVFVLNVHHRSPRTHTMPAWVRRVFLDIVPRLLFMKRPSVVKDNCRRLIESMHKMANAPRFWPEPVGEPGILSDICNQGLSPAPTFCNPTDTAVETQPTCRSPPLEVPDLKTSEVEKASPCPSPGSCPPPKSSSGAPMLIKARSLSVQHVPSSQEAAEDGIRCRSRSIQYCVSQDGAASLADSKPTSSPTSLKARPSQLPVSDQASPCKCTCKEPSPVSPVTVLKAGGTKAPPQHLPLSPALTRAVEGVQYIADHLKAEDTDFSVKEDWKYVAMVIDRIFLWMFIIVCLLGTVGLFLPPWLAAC
Chain of Neuronal acetylcholine receptor; alpha4/beta4 (P12392 whole entry): as the sequence (P12392 whole entry) above
T1 sequence (P17787 whole entry): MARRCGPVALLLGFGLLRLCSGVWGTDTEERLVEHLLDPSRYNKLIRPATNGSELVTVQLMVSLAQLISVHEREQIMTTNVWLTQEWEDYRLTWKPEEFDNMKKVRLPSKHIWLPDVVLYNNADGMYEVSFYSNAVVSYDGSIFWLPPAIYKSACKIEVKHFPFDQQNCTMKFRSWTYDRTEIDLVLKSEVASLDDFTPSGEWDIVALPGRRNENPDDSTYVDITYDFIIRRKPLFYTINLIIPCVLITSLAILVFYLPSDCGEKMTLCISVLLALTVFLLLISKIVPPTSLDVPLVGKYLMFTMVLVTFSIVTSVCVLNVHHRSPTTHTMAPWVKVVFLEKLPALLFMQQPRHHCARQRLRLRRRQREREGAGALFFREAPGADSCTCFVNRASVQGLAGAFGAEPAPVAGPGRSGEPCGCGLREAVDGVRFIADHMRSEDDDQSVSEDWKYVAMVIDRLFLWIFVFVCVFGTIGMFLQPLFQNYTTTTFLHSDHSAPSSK
T1 sequence (P43681 whole entry): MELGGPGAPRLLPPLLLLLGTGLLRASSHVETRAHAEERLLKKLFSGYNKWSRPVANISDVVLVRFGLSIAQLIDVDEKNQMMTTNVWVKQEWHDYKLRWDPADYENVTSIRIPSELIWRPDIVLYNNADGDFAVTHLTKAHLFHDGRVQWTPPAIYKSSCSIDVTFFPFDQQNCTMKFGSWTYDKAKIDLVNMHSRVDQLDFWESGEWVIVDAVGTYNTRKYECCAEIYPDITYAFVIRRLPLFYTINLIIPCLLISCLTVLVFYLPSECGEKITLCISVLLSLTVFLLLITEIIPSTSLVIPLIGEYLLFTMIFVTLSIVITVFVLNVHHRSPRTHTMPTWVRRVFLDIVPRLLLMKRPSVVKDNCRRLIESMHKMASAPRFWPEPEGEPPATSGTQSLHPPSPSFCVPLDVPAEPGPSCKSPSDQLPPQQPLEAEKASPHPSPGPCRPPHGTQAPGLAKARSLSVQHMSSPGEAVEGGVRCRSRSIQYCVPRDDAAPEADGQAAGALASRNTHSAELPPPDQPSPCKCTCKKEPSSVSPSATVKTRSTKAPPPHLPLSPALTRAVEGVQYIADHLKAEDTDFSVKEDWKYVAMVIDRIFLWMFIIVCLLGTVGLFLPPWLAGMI

Row | Compound | Ki [1] | Ratio Ki (HEK293) | Ki [2] | Ki [3] | Ki [4] | Ki [5] | Ki [6] | Emax [7] | fraction unbound at 4 h, 5 µM [8] | IC50 [9] | fraction unbound at 4 h, 5 µM [10] | Ki [11] | Ki [12] | Emax [13]
1 | Cc1cc(F)cc(C#Cc2cncc(OC[C@@H]3CCN3)c2)c1 | 0.043 nM | 26000 | 38 nM | 8.1 nM | 1.4 nM | 0.24 nM | 0.064 nM |  |  |  |  |  |  | 
2 | c1cnc2cc3c(cc2n1)[C@@H]1CNC[C@H]3C1 [VARENICLINE] |  |  | 71 nM | 15 nM | 0.71 nM | 1.9 nM | 0.22 nM | 82% | 0.709 | > 10000 nM | 0.897 | 460 nM | 62 nM | 
3 | COc1cc(F)cc(C#Cc2cncc(OC[C@@H]3CCN3)c2)c1 | 0.076 nM | 17000 | 53 nM | 10 nM | 1.7 nM | 0.59 nM | 0.091 nM |  |  |  |  |  |  | 
4 | OCCCCC#Cc1cncc(OC[C@@H]2CCN2)c1 | 0.062 nM | 31000 |  |  | 0.17 nM |  |  |  | 0.751 | > 10000 nM | 0.598 |  |  | 40%
5 | c1ccc(-c2cncc(OC[C@@H]3CCN3)c2)cc1 | 0.14 nM | 9280 | 36 nM | 6.2 nM | 1.1 nM | 5 nM | 0.22 nM |  |  |  |  | 1300 nM | 11000 nM | 
6 | C(#Cc1cncc(OC[C@H]2CCN2)c1)c1ccccc1 | 0.11 nM | 15000 | 46 nM | 8.9 nM | 1.1 nM | 0.92 nM | 0.19 nM |  |  |  |  |  |  | 
7 | Fc1cccc(C#Cc2cncc(OC[C@@H]3CCN3)c2)c1 | 0.032 nM | 16000 | 31 nM | 5.3 nM | 0.44 nM | 0.19 nM | 0.029 nM |  |  |  |  |  |  | 
8 | CCCNCCOc1cncc(C#Cc2ccccc2)c1 | > 1000 nM |  | > 250000 nM | > 50000 nM | > 50000 nM | > 10000 nM | > 5000 nM |  |  |  |  | > 500000 nM | > 25000 nM | 
9 | Cc1cccc(C#Cc2cncc(OC[C@@H]3CCN3)c2)c1 | 0.046 nM | 87000 | 46 nM | 12 nM | 1.1 nM | 0.34 nM | 0.053 nM |  |  |  |  |  |  | 
10 | O=C(CCCN1CCC(O)(c2ccc(Cl)cc2)CC1)c1ccc(F)cc1 [HALOPERIDOL] |  |  |  |  |  |  |  |  |  |  | 0.016 |  |  | 
